# Source: article PMC8335715 (Medicinal Chemistry Research, 2021)
# Biological target: rat lens ALR2 (Rattus norvegicus, UniProt P07943)
# Assay: ALR2 enzyme inhibition assay
# Type: biochemical
# Settings: ratio IC50 ALR1 / IC50 ALR2; called SF in text
# In short: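 Rat lens enzyme (male Wistar) was partially purified: homogenised in cold water, spun at 10.000 g, fractionated with ammonium sulfate (40/50/75%). Substrate was D,L-glyceraldehyde in 0.067 M phosphate, pH 6.2, at 30 °C. Substrate started the reaction, and a substrate-free blank corrected NADPH oxidation. Test compound was in NaHCO3 or DMSO (1% final). IC50 came from least-squares fit of the linear semilog portion (25–75% inhibition), at least two experiments. The selectivity index was calculated against kidney-enzyme IC50.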
row,SMILES,Selectivity index (ALR1/ALR2)
1,"COc1ccc2nc(/N=C3/NC(=O)C(=Cc4ccc(O)cc4)S3)sc2c1 [Compound 2, (Z)-5-(4-hydroxybenzylidene)-2-((6-methoxybenzo[d]thiazol-2-yl)imino)thiazolidin-4-one]",< 1
2,"COc1ccc2nc(/N=C3/NC(=O)C(=Cc4ccc(O)c(OC)c4)S3)sc2c1 [Compound 4, (Z)-5-(4-hydroxy-3-methoxybenzylidene)-2-((6-methoxybenzo[d]thiazol-2-yl)imino) thiazolidin-4-one]",< 1
3,"COc1ccc(/C=C2\SC(=Nc3nc4ccc(OC)cc4s3)NC2=O)cc1 [Compound 3, (Z)-2-((6-methoxybenzo[d]thiazol-2-yl)imino)-5-(4-methoxybenzylidene)thiazolidin-4-one]",< 1
